{"source": "ChEMBL document CHEMBL1140249", "about": "“Inhibitors of the inducible microsomal prostaglandin E2 synthase (mPGES-1) derived from MK-886” (Bioorg Med Chem Lett, 2005)"}
{"biological_target": "T1, Thromboxane-A synthase (Homo sapiens, UniProt P24557)", "T1 sequence (P24557 whole entry)": "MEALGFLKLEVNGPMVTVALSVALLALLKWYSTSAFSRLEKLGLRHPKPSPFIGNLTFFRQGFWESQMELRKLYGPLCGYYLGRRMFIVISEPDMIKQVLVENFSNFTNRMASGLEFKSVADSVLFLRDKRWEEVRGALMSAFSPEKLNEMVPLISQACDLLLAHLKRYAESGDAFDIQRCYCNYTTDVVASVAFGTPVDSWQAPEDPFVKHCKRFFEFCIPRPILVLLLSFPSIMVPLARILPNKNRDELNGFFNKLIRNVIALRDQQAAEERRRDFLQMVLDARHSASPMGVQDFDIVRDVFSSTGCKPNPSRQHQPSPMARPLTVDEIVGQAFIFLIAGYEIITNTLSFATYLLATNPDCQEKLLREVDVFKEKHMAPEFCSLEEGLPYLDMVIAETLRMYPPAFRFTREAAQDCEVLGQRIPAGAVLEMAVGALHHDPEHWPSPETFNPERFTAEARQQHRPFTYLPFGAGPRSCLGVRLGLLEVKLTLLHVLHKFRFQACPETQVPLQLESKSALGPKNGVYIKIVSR", "experiment": "In vitro inhibition against human Thromboxane synthase", "units": {"IC50": "nM"}}
{"smiles": "Cc1ccccc1-c1ccc(-c2ccc3c(c2)c(C)c(CC(C)(C)C(=O)O)n3Cc2ccc(Cl)cc2)cc1F", "IC50": 950}
{"smiles": "Cc1c(CC(C)(C)C(=O)O)n(Cc2ccc(Cl)cc2)c2ccc(-c3ccc(-c4ccccc4)c(F)c3)cc12", "IC50": 1400}
{"biological_target": "Prostaglandin E synthase (Homo sapiens, UniProt O14684)", "sequence (O14684 whole entry, looked up)": "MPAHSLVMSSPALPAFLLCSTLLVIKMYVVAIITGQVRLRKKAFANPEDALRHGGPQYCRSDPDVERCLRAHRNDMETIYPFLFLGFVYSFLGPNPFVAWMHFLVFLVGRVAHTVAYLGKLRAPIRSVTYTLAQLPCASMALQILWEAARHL", "experiment": "Inhibitory concentration against human prostaglandin E2 synthase (mPGES-1)", "how_it_was_run": "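Microsomes from CHO cells expressing recombinant human mPGES-1, 5–10 lg protein/mL, preincubated with inhibitor 15 min. Reaction started with 1 µM PGH₂ and run 0.5 min, then stopped with 0.1 N HCl plus stannous chloride. PGE₂ measured by EIA. IC₅₀ from eight-point titrations.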", "units": {"IC50": "nM"}}
{"smiles": "COC(=O)C(C)(C)Cc1c(SC(C)(C)C)c2cc(C(C)C)ccc2n1Cc1ccc(Cl)cc1", "IC50": 7200}
{"smiles": "CC(C)c1ccc2c(c1)c(-c1ccccc1)c(CC(C)(C)C(=O)O)n2Cc1ccc(Cl)cc1", "IC50": 6400}
{"smiles": "CC(C)c1ccc2[nH]c(CC(C)(C)C(=O)O)c(SC(C)(C)C)c2c1", "IC50": "> 10000"}
{"smiles": "Cc1c(CC(C)(C)C(=O)O)n(Cc2ccc(Cl)cc2)c2c(C(C)C)cccc12", "IC50": 4300}
{"smiles": "Cc1c(CC(C)(C)C(=O)O)n(Cc2ccc(Cl)cc2)c2ccc(-c3cccc(-c4ccccc4)c3)cc12", "IC50": 160}
{"smiles": "CC(C)c1ccc2c(c1)c(SC(C)(C)C)c(CC(C)(C)C(=O)ON)n2Cc1ccc(Cl)cc1", "IC50": "> 10000"}
{"smiles": "CC(C)c1ccc2c(c1)c(C(=O)CC(C)(C)C)c(CC(C)(C)C(=O)O)n2Cc1ccc(Cl)cc1", "IC50": 250}
{"smiles": "CC(C)c1ccc2c(c1)c(SC(C)(C)C)c(CC(C)(C)C(=O)O)n2C", "IC50": "> 10000"}
{"smiles": "Cc1c(CC(C)(C)C(=O)O)n(Cc2ccc(Cl)cc2)c2ccc(-c3ccc(-c4cccnc4)c(F)c3)cc12", "IC50": 12}
{"smiles": "Cc1c(CC(C)(C)C(=O)O)n(Cc2ccc(Cl)cc2)c2ccc(-c3ccc(-c4cnccn4)c(F)c3)cc12", "IC50": 32}
{"smiles": "Cc1c(CC(C)(C)C(=O)O)n(Cc2ccc(Cl)cc2)c2ccc(-c3ccccc3)cc12", "IC50": 600}
{"smiles": "Cc1c(CC(C)(C)C(=O)O)n(Cc2ccc(Cl)cc2)c2ccc(C(C)(C)C)cc12", "IC50": 330}
{"smiles": "CC(C)c1ccc2c(c1)c(Oc1ccccc1)c(CC(C)(C)C(=O)O)n2Cc1ccc(Cl)cc1", "IC50": 650}
{"smiles": "Cc1ccc(-c2ccc(-c3ccc4c(c3)c(C)c(CC(C)(C)C(=O)O)n4Cc3ccc(Cl)cc3)cc2F)cc1", "IC50": 31}
{"smiles": "Cc1cccc(-c2ccc(-c3ccc4c(c3)c(C)c(CC(C)(C)C(=O)O)n4Cc3ccc(Cl)cc3)cc2F)c1", "IC50": 33}
{"smiles": "CC(C)c1ccc2c(c1)c(Cc1ccc(C(C)(C)C)cc1)c(CC(C)(C)C(=O)O)n2Cc1ccc(Cl)cc1", "IC50": 290}
{"smiles": "Cc1c(CC(C)(C)C(=O)O)n(Cc2ccc(Cl)cc2)c2ccc(F)cc12", "IC50": 2600}
{"smiles": "Cc1c(CC(C)(C)C(=O)O)n(Cc2ccc(Cl)cc2)c2ccc(-c3ccc(-c4ccccc4)c(Cl)c3)cc12", "IC50": 22}
{"smiles": "Cc1c(CC(C)(C)C(=O)O)n(Cc2ccc(Cl)cc2)c2ccc(-c3ccc(-c4ccccc4F)c(F)c3)cc12", "IC50": 8}
{"smiles": "Cc1c(CC(C)(C)C(=O)O)n(Cc2ccc(Cl)cc2)c2ccc(C(C)C)cc12", "IC50": 1100}
{"smiles": "CC(=O)c1ccccc1-c1ccc(-c2ccc3c(c2)c(C)c(CC(C)(C)C(=O)O)n3Cc2ccc(Cl)cc2)cc1F", "IC50": 6}
{"smiles": "COc1ccccc1-c1ccc(-c2ccc3c(c2)c(C)c(CC(C)(C)C(=O)O)n3Cc2ccc(Cl)cc2)cc1F", "IC50": 5}
{"smiles": "CC(C)c1ccc2c(c1)c(C(=O)CSC(C)(C)C)c(CC(C)(C)C(=O)O)n2Cc1ccc(Cl)cc1", "IC50": 260}
{"smiles": "Cc1c(CC(C)(C)C(=O)O)n(Cc2ccc(Cl)cc2)c2ccccc12", "IC50": 3200}
{"biological_target": "T2, Arachidonate 5-lipoxygenase-activating protein (Homo sapiens, UniProt P20292)", "T2 sequence (P20292 whole entry)": "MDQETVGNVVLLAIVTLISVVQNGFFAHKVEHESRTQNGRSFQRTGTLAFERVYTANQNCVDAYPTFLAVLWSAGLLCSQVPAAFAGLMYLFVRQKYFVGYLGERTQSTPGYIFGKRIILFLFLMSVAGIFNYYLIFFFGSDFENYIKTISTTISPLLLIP", "experiment": "In vitro binding affinity against FLAP (5-Lipoxygenase activation protein)", "units": {"IC50": "nM"}}
{"smiles": "Cc1ccccc1-c1ccc(-c2ccc3c(c2)c(C)c(CC(C)(C)C(=O)O)n3Cc2ccc(Cl)cc2)cc1F", "IC50": "> 1000"}
{"smiles": "Cc1c(CC(C)(C)C(=O)O)n(Cc2ccc(Cl)cc2)c2ccc(-c3ccc(-c4ccccc4)c(F)c3)cc12", "IC50": "> 1000"}
